In brackets after ≈: the same amount, converted by molar mass. Activity calls are given as the source filed them. No cut-off for these calls is given here.
How the values were obtained:
[1] = test system: Human immunodeficiency virus; experiment: Antiviral activity against Human immunodeficiency virus expressing reverse transcriptase K103N mutant infected in human MT4 cells by p24 antigen assay in the presence of 10% FBS; type: functional; conditions: Human immunodeficiency virus 1, MT4; read-out: CIC95
Procedure, shortened: (§1)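 Antiviral spread assay in MT-4 human T-lymphoid cells kept in RPMI 1640 with 10% FBS. Value is the CIC95, the concentration inhibiting virus replication by >95%. Reported as the geometric mean of at least two determinations, all within 2-fold of the mean. Cytotoxicity was checked up to the assay upper limit of 8.3 μM.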

[2] = Inhibition of Human immunodeficiency virus reverse transcriptase by SPA assay
[3] = test system: Human immunodeficiency virus; experiment: Antiviral activity against Human immunodeficiency virus expressing wild type reverse transcriptase infected in human MT4 cells by p24 antigen assay in the presence of 10% FBS; type: functional; conditions: Human immunodeficiency virus 1, MT4; read-out: CIC95
Procedure, shortened: (§2)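 MT-4 human T-lymphoid cells in RPMI 1640 with either 10% FBS or 50% NHS; CIC95 taken as the concentration inhibiting virus spread/replication by >95%. Geometric mean of at least two determinations, individual values within 2-fold; SEM given when ≥3 determinations.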

[4] = biological target: Human immunodeficiency virus type 1 reverse transcriptase (Human immunodeficiency virus 1, UniProt Q72547, K103N); experiment: Inhibition of Human immunodeficiency virus reverse transcriptase K103N mutant by SPA assay
Procedure, shortened: (§3)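 Recombinant HIV-1 RT polymerase scintillation proximity assay run with mutant enzyme, reported as Ki (nM). Values are geometric means of at least two determinations, each within 2-fold of the mean; SEM is given where there were ≥3 determinations.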

[5] = biological target: Human immunodeficiency virus type 1 reverse transcriptase (Human immunodeficiency virus 1, UniProt Q72547, Y181C); experiment: Inhibition of Human immunodeficiency virus reverse transcriptase Y181C mutant by SPA assay; procedure, shortened: as §3
MT4 = experiment: Cytotoxicity against human MT4 cells up to 8.3 uM; type: cell-based
Procedure, shortened: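 MT-4 cells in RPMI 1640 with 10% FBS or 50% NHS, run alongside the antiviral CIC95 assay; cytotoxicity checked up to the assay upper limit of 8.3 μM.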

[6] = test system: Human immunodeficiency virus; experiment: Antiviral activity against Human immunodeficiency virus expressing wild type reverse transcriptase infected in human MT4 cells by p24 antigen assay in the presence of 50% normal human serum; type: functional; conditions: Human immunodeficiency virus 1, MT4; read-out: CIC95; procedure, shortened: as §2
Canis familiaris [7] = experiment: Dose normalised AUC in Beagle dog at 2 mg/kg, po by LC-MS analysis; type: ADME, organism-based, Canis lupus familiaris; set-up: dose 2 mg/kg, route oral; conditions: in vivo
Procedure, shortened: (§4)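 PK in Sprague-Dawley rats (iv solution in DMSO via an indwelling jugular cannula, or oral suspension in aqueous methylcellulose/Methocel) and beagle dogs (iv and oral given crossover, same vehicles). Plasma levels by LC-MS. F from oral versus iv dose-normalized AUC. Average of at least two animals; rat values within 25% of the mean.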

[8] = test system: Human immunodeficiency virus; experiment: Antiviral activity against Human immunodeficiency virus harboring reverse transcriptase K103N/P225H double mutant assessed as inhibition of viral replication; type: functional, organism-based
Procedure, shortened: (§5)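 Phenosense cell culture assay against a panel of clinically derived RT mutant viruses in the presence of 10% FBS. IC50 is the compound concentration blocking 50% of viral replication. Each value is the average of two determinations.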

[9] = test system: Human immunodeficiency virus; experiment: Antiviral activity against Human immunodeficiency virus expressing reverse transcriptase Y181C mutant infected in human MT4 cells by p24 antigen assay in the presence of 10% FBS; type: functional; conditions: Human immunodeficiency virus 1, MT4; read-out: CIC95; procedure, shortened: as §1
[10] = test system: Human immunodeficiency virus; experiment: Antiviral activity against Human immunodeficiency virus harboring reverse transcriptase G190A mutant assessed as inhibition of viral replication; type: functional, organism-based; procedure, shortened: as §5
[11] = Plasma clearance in Sprague-Dawley rat at 10 mg/kg, po and 2 mg/kg, iv; type: ADME, organism-based; procedure, shortened: as §4
[12] = test system: Human immunodeficiency virus; experiment: Antiviral activity against Human immunodeficiency virus harboring reverse transcriptase K103N/Y181C/G190A triple mutant assessed as inhibition of viral replication; type: functional, organism-based; procedure, shortened: as §5
[13] = test system: Human immunodeficiency virus; experiment: Antiviral activity against Human immunodeficiency virus harboring reverse transcriptase V106A/G190A/F227L triple mutant assessed as inhibition of viral replication; type: functional, organism-based; procedure, shortened: as §5
[14] = test system: Human immunodeficiency virus; experiment: Antiviral activity against Human immunodeficiency virus harboring reverse transcriptase L100l/K103N/P225P/H triple mutant assessed as inhibition of viral replication; type: functional, organism-based; procedure, shortened: as §5
[15] = Half life in Beagle dog at 2 mg/kg, po and 1 mg/kg, iv; type: ADME, organism-based, Canis lupus familiaris; conditions: in vivo; procedure, shortened: as §4
Rattus norvegicus = experiment: Dose normalised AUC in Sprague-Dawley rat at 10 mg/kg, po by LC-MS analysis; type: ADME, organism-based; set-up: dose 10 mg/kg, route oral; conditions: in vivo; procedure, shortened: as §4
[16] = test system: Human immunodeficiency virus; experiment: Antiviral activity against Human immunodeficiency virus harboring reverse transcriptase G190S mutant assessed as inhibition of viral replication; type: functional, organism-based; procedure, shortened: as §5
[17] = Volume of distribution in Beagle dog at 2 mg/kg, po and 1 mg/kg, iv; type: ADME, organism-based, Canis lupus familiaris; conditions: in vivo; procedure, shortened: as §4
[18] = test system: Human immunodeficiency virus; experiment: Antiviral activity against Human immunodeficiency virus harboring reverse transcriptase K101E/G190A double mutant assessed as inhibition of viral replication; type: functional, organism-based; procedure, shortened: as §5
[19] = Solubility of the compound in water at pH 2; type: physicochemical
Procedure, shortened: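 Water solubility of the solid compound measured at pH 2 and at pH 7.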

[20] = test system: Human immunodeficiency virus; experiment: Antiviral activity against Human immunodeficiency virus harboring reverse transcriptase Y188L mutant assessed as inhibition of viral replication; type: functional, organism-based; procedure, shortened: as §5
[21] = test system: Human immunodeficiency virus; experiment: Antiviral activity against multidrug-resistant Human immunodeficiency virus assessed as inhibition of viral replication; type: functional, organism-based; procedure, shortened: as §5
[22] = test system: Human immunodeficiency virus; experiment: Antiviral activity against wild type Human immunodeficiency virus assessed as inhibition of viral replication; type: functional, organism-based
[23] = test system: Human immunodeficiency virus; experiment: Antiviral activity against Human immunodeficiency virus harboring reverse transcriptase K101E/Y181C/G190A triple mutant assessed as inhibition of viral replication; type: functional, organism-based; procedure, shortened: as §5
[24] = test system: Human immunodeficiency virus; experiment: Antiviral activity against Human immunodeficiency virus harboring reverse transcriptase K103N mutant assessed as inhibition of viral replication; type: functional, organism-based; procedure, shortened: as §5
[25] = Half life in Sprague-Dawley rat at 10 mg/kg, po and 2 mg/kg, iv; type: ADME, organism-based; conditions: in vivo; procedure, shortened: as §4
[26] = Volume of distribution in Sprague-Dawley rat at 10 mg/kg, po and 2 mg/kg, iv; type: ADME, organism-based; conditions: in vivo; procedure, shortened: as §4
[27] = Bioavailability in Beagle dog at 2 mg/kg, po and 1 mg/kg, iv; type: ADME, organism-based, Canis lupus familiaris; conditions: in vivo; procedure, shortened: as §4
[28] = Plasma clearance in Beagle dog at 2 mg/kg, po and 1 mg/kg, iv; type: ADME, organism-based, Canis lupus familiaris; procedure, shortened: as §4
[29] = Bioavailability in Sprague-Dawley rat at 10 mg/kg, po and 2 mg/kg, iv; type: ADME, organism-based; conditions: in vivo; procedure, shortened: as §4
[30] = test system: Human immunodeficiency virus; experiment: Antiviral activity against Human immunodeficiency virus harboring reverse transcriptase Y181C mutant assessed as inhibition of viral replication; type: functional, organism-based; procedure, shortened: as §5
[31] = test system: Human immunodeficiency virus; experiment: Antiviral activity against Human immunodeficiency virus harboring reverse transcriptase L100l mutant assessed as inhibition of viral replication; type: functional, organism-based; procedure, shortened: as §5
[32] = Plasma clearance in Beagle dog at 0.125 mg/kg, iv; type: ADME, organism-based, Canis lupus familiaris; set-up: dose 0.125 mg/kg, route intravenous; procedure, shortened: as §4
[33] = Volume of distribution in Beagle dog at 0.125 mg/kg, iv; type: ADME, organism-based, Canis lupus familiaris; set-up: dose 0.125 mg/kg, route intravenous; conditions: in vivo; procedure, shortened: as §4
[34] = Half life in Beagle dog at 0.125 mg/kg, iv; type: ADME, organism-based, Canis lupus familiaris; set-up: dose 0.125 mg/kg, route intravenous; conditions: in vivo; procedure, shortened: as §4
[35] = Bioavailability in Beagle dog at 1 mg/kg, po and 0.25 mg/kg, iv; type: ADME, organism-based, Canis lupus familiaris; conditions: in vivo; procedure, shortened: as §4
Canis familiaris [36] = experiment: Dose normalised AUC in Beagle dog at 1 mg/kg, po by LC-MS analysis; type: ADME, organism-based, Canis lupus familiaris; set-up: dose 1 mg/kg, route oral; conditions: in vivo; procedure, shortened: as §4

N#Cc1cc(Cl)cc(Oc2cc(NCc3n[nH]c4ncccc34)c(N)cc2Cl)c1
IC95 [1]: 0.04 µM
Ki [2]: 2.3 nM
IC95 [3]: 0.024 µM
Ki [4]: 3.8 nM
Ki [5]: 3.3 nM
Activity (MT4): Non-toxic

Cc1nc2c(Oc3cc(Cl)cc(C#N)c3)c(Cl)ccc2n1Cc1n[nH]c2ncccc12
Ki [2]: > 300 nM
IC95 [3]: > 0.833 µM
Ki [4]: > 600 nM
IC95 [6]: > 0.833 µM
Ki [5]: > 300 nM
Activity (MT4): Non-toxic

N#Cc1cc(Cl)cc(Oc2c(Cl)ccc3c2cnn3Cc2n[nH]c3ncccc23)c1 [MK-6186]
AUC/dose (Canis familiaris [7]): 2.3 µM·h
inhibition [8]: Active
IC95 [9]: 0.058 µM
inhibition [10]: Active
clearance [11]: 18 mL/min/kg
IC95 [1]: 0.015 µM
inhibition [12]: Active
inhibition [13]: inactive
inhibition [14]: Active
half-life [15]: 768 min
AUC/dose (Rattus norvegicus): 1.6 µM·h
inhibition [16]: Active
Ki [2]: 0.34 nM
Vd [17]: 6 L/kg
inhibition [18]: Active
IC95 [3]: 0.011 µM
solubility [19]: < 0.1 µg/mL
inhibition [20]: inactive
inhibition [21]: Active
inhibition [22]: Active
inhibition [23]: Active
inhibition [24]: Active
Ki [4]: 0.58 nM
IC95 [6]: 0.064 µM
half-life [25]: 456 min
Ki [5]: 0.6 nM
Activity (MT4): Non-toxic
Vd [26]: 10.5 L/kg
bioavailability [27]: 48%
clearance [28]: 6.1 mL/min/kg
bioavailability [29]: 76%
inhibition [30]: Active
inhibition [31]: Active

N#Cc1cc(Cl)cc(Oc2c(Cl)ccc3c2nnn3Cc2n[nH]c3nc(N)ccc23)c1
IC95 [9]: 0.037 µM
clearance [32]: 2.2 mL/min/kg
clearance [11]: 11.9 mL/min/kg
IC95 [1]: 0.0058 µM
AUC/dose (Rattus norvegicus): 0.02 µM·h
Ki [2]: 1.1 nM
Vd [33]: 0.65 L/kg
IC95 [3]: 0.003 µM
Ki [4]: 0.94 nM
IC95 [6]: 0.036 µM
half-life [25]: 282 min
Ki [5]: 1.2 nM
Activity (MT4): Non-toxic
Vd [26]: 4.4 L/kg
half-life [34]: 768 min
bioavailability [29]: < 1%

N#Cc1cc(Cl)cc(Oc2c(Cl)ccc3c2ncn3Cc2n[nH]c3ncccc23)c1
IC95 [9]: 0.32 µM
clearance [11]: 25.6 mL/min/kg
IC95 [1]: 0.066 µM
half-life [15]: 768 min
AUC/dose (Rattus norvegicus): 0.56 µM·h
Ki [2]: 2 nM
Vd [17]: 0.37 L/kg
IC95 [3]: 0.023 µM
solubility [19]: 10 µg/mL (≈ 23 µM)
Ki [4]: 5.3 nM
IC95 [6]: 0.39 µM
half-life [25]: 144 min
Ki [5]: 3.3 nM
Activity (MT4): Non-toxic
Vd [26]: 3.3 L/kg
clearance [28]: 2.2 mL/min/kg
bioavailability [29]: 36%

N#Cc1cc(Cl)cc(Oc2c(Cl)ccc3c2c(Cl)nn3Cc2n[nH]c3ncccc23)c1
IC95 [9]: > 2 µM
IC95 [1]: > 2 µM
Ki [2]: 46 nM
IC95 [3]: > 0.5 µM
Ki [4]: 28 nM
IC95 [6]: > 5 µM
Ki [5]: 42 nM
Activity (MT4): Non-toxic

N#Cc1cc(Cl)cc(Oc2cc(OCc3n[nH]c4ncccc34)ccc2Cl)c1
IC95 [9]: 0.022 µM
IC95 [1]: 0.015 µM
bioavailability [35]: 3%
AUC/dose (Rattus norvegicus): 0.1 µM·h
Ki [2]: 0.12 nM
AUC/dose (Canis familiaris [36]): 0.14 µM·h
IC95 [3]: 0.01 µM
solubility [19]: < 0.1 µg/mL
Ki [4]: 0.22 nM
IC95 [6]: 0.052 µM
Ki [5]: 0.23 nM
Activity (MT4): Non-toxic
bioavailability [29]: 7.5%

From ChEMBL document CHEMBL1938372, “Design and synthesis of conformationally constrained inhibitors of non-nucleoside reverse transcriptase” (J Med Chem, 2011)
